pKi: −log10 of the molar value. Active and inactive are the calls of the source. The rule behind the calls is not given here. Numbered stars: 1 amine (or outer) side, 2 acyl side, 3 side chain; on linkers, the order of the positions; unused ones are H or OH. Square brackets hold non-standard residues; d marks the D form. Peptide text beside a SMILES is read from it. X1 = O=C([C@@H]1Cc2nc[nH]c2CN1[*:1])[*:2]; Tic = O=C(O)[C@@H]1Cc2ccccc2CN1
Key:
[1] = target: T1, Type-1 angiotensin II receptor (Homo sapiens) (UniProt P30556); assay: Displacement of [3H]valsartan from human recombinant AT1 receptor expressed in CHO cells at 10 uM after 40 mins by liquid scintillation counting; format: cell-based
T1 sequence (whole entry): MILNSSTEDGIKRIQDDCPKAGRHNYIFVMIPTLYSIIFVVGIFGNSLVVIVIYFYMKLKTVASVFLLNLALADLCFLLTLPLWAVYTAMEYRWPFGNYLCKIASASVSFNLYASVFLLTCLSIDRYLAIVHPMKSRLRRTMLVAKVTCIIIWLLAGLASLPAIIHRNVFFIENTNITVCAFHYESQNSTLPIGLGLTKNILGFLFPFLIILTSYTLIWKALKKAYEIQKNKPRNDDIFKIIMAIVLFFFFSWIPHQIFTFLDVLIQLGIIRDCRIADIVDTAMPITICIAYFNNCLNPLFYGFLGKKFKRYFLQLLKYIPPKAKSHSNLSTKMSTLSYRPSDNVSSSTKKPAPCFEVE
How it was run: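 Intact CHO-AT1 cells, human AT1 receptor stably expressed, prewashed in PBS, then 15 min in DMEM at 37 °C. Test agent at 10^-5 M with [3H]Valsartan (final 1.5 nM) for 40 min at 37 °C. Nonspecific binding with 1 μM Candesartan. Specific binding reported as percent of control, binding in medium only. Cell-bound radioactivity solubilized in 0.2 M NaOH and counted.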

[2] = Metabolic stability in CHOK1 cells harboring endogenous IRAP at 0.1 to 10000 nM pretreated for 40 mins by [3H]angiotensin 4 competition binding assay in absence of chelator EDTA and 1, 10-phenantroline; format: ADME, cell-based, Cricetulus griseus; conditions: chinese hamster, cho-k1, 40 min, 10 µM
How it was run: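 Membrane homogenates of CHO-K1 cells carrying endogenous IRAP, equivalent to 4×10^5 cells, in 50 mM Tris-HCl pH 7.4 assay buffer. Preincubated 40 min at 37 °C with compound, no chelator added. [3H]Ang IV (final 3 nM) then added for 30 min at 37 °C. Nonspecific binding with 10 μM Ang IV. Filtered on BSA-presoaked GF/B filters and counted. Specific binding given as percent of control.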

[3] = target: T2, Type-1 angiotensin II receptor (Homo sapiens, UniProt P30556); assay: Displacement of [3H]valsartan from human recombinant AT1 receptor expressed in CHO cells after 40 mins by liquid scintillation counting; format: cell-based
T2 sequence (P30556 whole entry): T1 sequence (whole entry)
How it was run: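 CHO cells stably expressing human AT1 receptor, washed twice in PBS at room temperature, then 15 min in DMEM at 37 °C. Competition with [3H]Valsartan (final 1.5 nM) over a full dose range for 40 min at 37 °C. Nonspecific binding defined with 1 μM Candesartan. Cells washed 3× in cold PBS and lysed in 0.2 M NaOH before scintillation counting. IC50 by nonlinear regression, Ki by Cheng–Prusoff.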

Activity [1]	Stability [2]	pKi [3]	SMILES
inactive	Unstable	–	CC[C@H](C)[C@H](NC(=O)[C@H](Cc1ccc(O)cc1)NC(=O)[C@@H](N)C(C)C)C(=O)N[C@H]1Cc2ccccc2CN(CC(=O)N[C@@H](Cc2ccccc2)C(=O)O)C1=O
inactive	Stable	–	CC[C@H](C)[C@H](NC(=O)[C@H](Cc1ccc(O)cc1)NC(=O)[C@@H](CN)C(C)C)C(=O)N[C@H]1Cc2c([nH]c3ccccc23)CN(CC(=O)N[C@@H](Cc2ccccc2)C(=O)O)C1=O
inactive	–	–	CC[C@H](C)[C@H](NC(=O)[C@H](Cc1ccc(O)cc1)NC(=O)[C@@H](N)C(C)C)C(=O)N1Cc2[nH]cnc2C[C@H]1C(=O)N1CCC[C@H]1C(=O)N[C@@H](Cc1ccccc1)C(=O)O (H-VYI[X1]PF-OH)
Active	Stable	6.85	CC[C@H](C)[C@H](NC(=O)[C@H](Cc1ccc(O)cc1)NC(=O)[C@@H](CN)C(C)C)C(=O)N[C@H]1Cc2ccccc2CN(CC(=O)N[C@@H](Cc2ccccc2)C(=O)O)C1=O
inactive	–	–	CC[C@H](C)[C@H](NC(=O)[C@H](Cc1ccc(O)cc1)NC(=O)[C@@H](N)C(C)C)C(=O)N1Cc2ccccc2C[C@H]1C(=O)N1CCC[C@H]1C(=O)N[C@@H](Cc1ccccc1)C(=O)O (H-VYI[Tic]PF-OH)
inactive	Unstable	–	CC[C@H](C)[C@H](NC(=O)[C@H](Cc1ccc(O)cc1)NC(=O)[C@@H](N)C(C)C)C(=O)N[C@H]1Cc2c([nH]c3ccccc23)CN(CC(=O)N[C@@H](Cc2ccccc2)C(=O)O)C1=O

Source: ChEMBL document CHEMBL1154281 (J Med Chem, 2009)
